Beta2AR agonist: agonists of human beta-2 adrenergic receptor inducing internalization; P07550; Am2.2-beta2AR cells, FAP receptor internalization, flow cytometry; response, % (test concentration not listed); 0.43% of 340,000 active; AID 504454;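 active = response above a set limit, near 3 SD of response in nonfluorescent compounds, cut at about 42% in these data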
ABHD5 PLIN5 PPI: ABHD5-PLIN5 protein interaction inhibition | Split G. princeps luciferase complementation, luminescence, 4 h | inhibition, % at 4 µM | 0.78% of 360,000 active | Q00G26+Q8WTS1;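 active = inhibition above the mean inhibition across every tested compound plus 3 SD, cut at about 22% in these data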;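 also: 0% = DMSO only wells and the 100% control is not disclosed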
NadD block: blocks S. aureus nicotinate mononucleotide adenylyltransferase; purified NadD enzyme, colorimetric absorbance read-out; inhibition, % at 20 µM; 0.78% of 360,000 active; in the data active = inhibition above about 26%
GRK2 aptamer HTS: inhibitors of human GRK2 displacing RNA aptamer; inhibition of aptamer binding, % at 10 µM; 0.59% of 330,000 active; P25098; bead flow cytometry, FAM-aptamer displacement from GRK2; AID 488847;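 active = inhibition of aptamer binding above 40%, roughly 3 SD of noise, on plates passing a quality check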;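 also: median bead fluorescence of bound FAM aptamer so fluorescent compounds give negative values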
Target sequence (P25098 whole entry, looked up): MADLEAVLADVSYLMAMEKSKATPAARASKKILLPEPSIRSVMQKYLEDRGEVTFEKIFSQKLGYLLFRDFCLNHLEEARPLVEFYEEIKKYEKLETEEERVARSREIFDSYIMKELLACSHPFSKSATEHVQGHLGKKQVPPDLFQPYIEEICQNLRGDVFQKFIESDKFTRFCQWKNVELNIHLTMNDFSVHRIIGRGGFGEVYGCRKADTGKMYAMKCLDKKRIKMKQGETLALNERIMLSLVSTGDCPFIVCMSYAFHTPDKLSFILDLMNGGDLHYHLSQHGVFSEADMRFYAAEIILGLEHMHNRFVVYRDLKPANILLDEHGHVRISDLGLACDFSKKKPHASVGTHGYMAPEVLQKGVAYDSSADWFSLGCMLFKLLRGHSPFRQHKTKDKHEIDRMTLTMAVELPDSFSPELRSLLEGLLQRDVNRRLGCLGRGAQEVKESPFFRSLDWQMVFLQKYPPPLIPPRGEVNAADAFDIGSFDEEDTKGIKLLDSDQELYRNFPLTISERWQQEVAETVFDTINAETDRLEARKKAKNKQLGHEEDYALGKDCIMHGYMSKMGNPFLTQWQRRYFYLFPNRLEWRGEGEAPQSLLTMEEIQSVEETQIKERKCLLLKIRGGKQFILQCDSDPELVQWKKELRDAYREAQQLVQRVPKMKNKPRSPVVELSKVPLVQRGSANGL
SENP1 inh: inhibitors of human SENP1 SUMO protease catalytic domain | inhibition, % at 10 µM | Q9P0U3 | 0.21% of 360,000 active | recombinant SENP1 catalytic domain, CyPet-SUMO1-YPet FRET cleavage;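 active = inhibition at least 30% at 10 µM, raw YFP signal under a set limit, fluorescence ratio 0.5 to 1.5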;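 also: 0% = enzyme with DMSO and 100% = no enzyme wells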
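Assay system: hSENP1 catalytic domain, recombinant. Amount: SENP1 enzyme, 20 pM final. Schedule: 50 min reaction, RT, dark. Technique: FRET, CFP and YFP emission. Control set: no-enzyme wells low, DMSO-plus-enzyme wells high control.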
An asterisk follows results filed as active; i = inactive; · = no result shown. In the library only some 2.5% were active in any assay of this set; here they are far more common.

SMILES | Beta2AR agonist | ABHD5 PLIN5 PPI | NadD block | GRK2 aptamer HTS | SENP1 inh
O=C(N1CCOCC1)N1[C@H](COCc2ccccc2)C=CS1(=O)=O | · | 14 | -1 | · | 2
CN(CC(=O)N1CCN(c2cccc(Cl)c2)CC1)S(=O)(=O)c1cccs1 | 53* | -1 | -2 | 5 | 2
CC12CNCC(C)(CN(C(c3ccccc3)c3ccccc3)C1)C2 | 90* | 6 | 1 | 0 | 0
O=C(O)C(Cc1c[nH]c2ccccc12)NS(=O)(=O)c1cccc(Cl)c1Cl (centres undefined) | -5 | 6 | -4 | 0 | 1
C(#Cc1c(-c2ccsc2)sc2ccccc12)c1ccsc1 | 5 | -14 | 0 | 2 | -11
O=C(O)C1Nc2c(O)cccc2C2C=CCC12 (centres undefined) | 12 | 17 | 40* | 3 | -17
Cn1c(C(=O)N[C@@H](Cc2ccccc2)C(=O)O)cc2cc(F)ccc21 | -6 | 6 | -3 | 0 | -2
O=C(c1cccc(F)c1)N1CCc2ccccc2C1 | -6 | 0 | -3 | 0 | 3
Cc1ccc(-c2nc(=S)c3c(n2Cc2ccco2)CC(C)(C)OC3)cc1 | 14 | 55* | 21 | 0 | -5
COc1ccc(OC)c2sc(N(CCN(C)C)C(=O)/C=C/c3cccs3)nc12 | 19 | 22* | 12 | 0 | 0
CN(C(=O)c1cccc(NC(=O)Cc2ccc(NC(=O)C3CCCN(C(=O)C4CC4)C3)cc2)c1)C1CCC1 (centres undefined) | -18 | 6 | 0 | · | 3
COC(=O)C1=C(\O)CCCC/C=C\1C(=O)O | 0 | 22* | 3 | · | 2
CCOC1=C2CN(S(=O)(=O)c3ccc(C)cc3)[C@H](c3cccc4ccccc34)C[C@H]2C(C#N)(C#N)C(C#N)(C#N)C1 | · | 12 | 30* | · | -73
CC1(c2ccccc2)CC(C)(C)N2C(=O)/C(=C3\SC(=S)NC3=O)c3cccc1c32 (centres undefined) | -5 | 4 | 35* | 4 | 3
CCN(CC)CC(=O)N1CCCC(N2CCN(c3cccc(C(F)(F)F)c3)CC2)C1 (centres undefined) | 12 | -4 | -3 | 0 | 0
COc1ccc(C(=O)Nc2ccc(OCC(=O)N3CCOCC3)cc2)c(OC)c1OC | 3 | -2 | 1 | 6 | 1
N#C/C(=C/c1ccc(N2CCCCCC2)o1)c1cccc(F)c1 | -181 | 59* | 11 | 0 | 20
CC(C)(C)N(NS(=O)(=O)c1ccc(F)cc1)c1ccccc1 | -10 | -9 | -3 | 4 | 3
Cc1ccc(S(=O)(=O)NCC2CCC(C(=O)NCCCN3CCCC3=O)CC2)cc1 (centres undefined) | -3 | 5 | 2 | 0 | 2
Oc1cc(O)c(CN2CCOCC2)cc1CN1CCOCC1 | -3 | 22* | -1 | · | 2
Cc1ccc([N+](=O)[O-])cc1S(=O)(=O)Nc1ccc(-c2ccc(N3CCOCC3)nn2)cc1 | 4 | -2 | 12 | 2 | 2
Nc1nc(NCCc2ccccc2)nc(NCCO)c1[N+](=O)[O-] | 2 | 2 | 0 | 1 | -2
O=S1(=O)N[C@@H](Cc2ccccc2)COc2cc(N3CCSCC3)ccc21 | · | -6 | -2 | · | 3
Cc1ccc(C(=O)N2CCN(c3ccccn3)CC2)cc1 | -6 | 5 | -4 | 0 | -2
O=C(/C=C/c1ccncc1)c1ccc(NC(=O)c2ccccc2F)cc1 | 51* | 95* | 10 | 0 | -2
SMILES | Beta2AR agonist | ABHD5 PLIN5 PPI | NadD block | GRK2 aptamer HTS | SENP1 inh
CCSC(=O)N1c2ccc(OC)cc2C=CC1C#N (centres undefined) | 16 | -2 | 2 | · | -58
CCOc1ccc(/C=C2\SC(=S)N(N3C(=O)C4CC4C3=O)C2=O)cc1 (centres undefined) | 84* | -4 | 16 | 0 | -14
O=C(C#Cc1cccc([N+](=O)[O-])c1)c1ccccc1 | 88* | 30* | 0 | 0 | 3
Cc1cc(C)nc(NN2C(=O)/C(=C/c3ccc(O)cc3)SC2=S)n1 | -10 | -6 | -1 | 84* | 67
COc1cc(N)ccc1Nc1c2ccccc2nc2ccccc12 | · | -3 | 35* | · | -26
CC(C)(C)c1ccc(C(=O)NCCN2CCOCC2)cc1 | 0 | 5 | -9 | 3 | -3
COc1cc([N+](=O)[O-])cc(/C=C2/SC(=S)N(Cc3ccccc3)C2=O)c1O | -20 | 1 | 8 | 5 | 79*
Cc1c(NC(=O)COC(=O)c2cc(-c3ccc(-c4ccccc4)cc3)nc3ccccc23)c(=O)n(-c2ccccc2)n1C | -7 | -1 | 50* | 2 | -10
C/C(=N\NC(=O)c1cccc(S(=O)(=O)Nc2cccc(Cl)c2)c1)c1cccs1 | 0 | 4 | 14 | 3 | 3
O=C(NCc1nnnn1-c1ccc(F)c(F)c1)c1ccc2c(c1)OCO2 | 0 | -6 | 2 | 0 | 0
COC(=O)CN1C(=O)S/C(=C/c2ccc(N3CCCCC3)o2)C1=O | i | 27* | 6 | 0 | -22
CC(=O)Nc1ccc2sn(-c3ccccc3)c(=O)c2c1 | · | 85* | 19 | · | -1
Cc1cc(C)c(S(=O)(=O)/N=C2\C=C(Nc3ccc(C(=O)O)cc3)C(=O)c3ccccc32)c(C)c1 | 14 | -8 | 31* | 5 | -1
O=C(O)c1cccc(N2C(=O)c3cccc4cccc(c34)C2=O)c1 | 5 | 2 | -4 | 7 | 0
O=S(=O)(c1ccccc1)N1CCCCC1CCc1ccccc1 (centres undefined) | 1 | 4 | 1 | · | 0
N#C/C(=C/c1ccc(N2CCOCC2)o1)c1ccc(Br)cc1 | -332 | 63* | 17 | 0 | 10
C#CCOCCOCCOCCNc1nc(N2CCN(C(=O)CCCCCCCCCCNC(=O)[C@@H](CCSC)n3cc(CCO)nn3)CC2)nc(N2CCN(C(=O)CCCCCCCCCCNC(=O)[C@H](CCCN=C(N)N)n3cc(C[C@@H](C)CC)nn3)CC2)n1 | 58* | 64* | 71* | 0 | -4
O=c1oc2c(O)c(O)cc3c(=O)oc4c(O)c(O)cc1c4c23 | -4 | 5 | 26 | 84* | 23
COc1ccc(NC(=O)CN(C)C(=O)c2cc(-c3ccco3)nc3ccccc23)cc1 | 6 | 2 | 23 | 76* | 6
O=C(C(=O)N1CCN(c2ccc([N+](=O)[O-])cc2)CC1)c1cn(CC(=O)N2CCOCC2)c2ccccc12 | 3 | -2 | 4 | 3 | -8
CC(C)(C)NC(=O)CC1C[C@H](C(=O)N2CCCCC2)[C@@]2(CCc3ccccc3)c3[nH]c4ccccc4c3CCN2C1=O (some centres undefined) | -7 | -5 | 12 | 0 | 0
O=C(Nc1ccc2oc(=O)ccc2c1)c1ccc(-c2cccc(Cl)c2)o1 | 45* | 4 | 20 | 3 | -4
CCCn1c(N)c(N(CCOC)C(=O)COC(=O)CSc2cc(C)c3ccccc3n2)c(=O)[nH]c1=O | 12 | 3 | -1 | 0 | 0
CC(=O)Nc1ccc(OC(=O)c2cc3cc(Br)cc(Br)c3oc2=O)cc1 | · | · | · | 95* | ·

High-throughput results deposited in PubChem by several laboratories.
